Results: ChEMBL document CHEMBL2401613, “Benzofused hydroxamic acids: useful fragments for the preparation of histone deacetylase inhibitors. Part 1: hit identification” (Bioorg Med Chem Lett, 2013)
Values after ≈ are worked out from the molar mass of the structure shown.

What was measured:
[1] = target: T1, Histone deacetylase (Homo sapiens) (UniProt Q13547+O15379+Q9UBN7+Q92769+Q9UQL6+Q8WUI4+Q9BY41+Q96DB2+P56524+Q9UKV0+Q969S8); experiment: Inhibition of HDAC (unknown origin) at 0.1 uM; assay type: protein assay
Outline: (§1)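 HeLa nuclear extract HDAC incubated with an acetylated-lysine substrate and inhibitor. Deacetylated substrate mixed with developer gives a fluorophore, read at ex/em 335/460 nm. Two-point screen at 0.1 and 1.0 µM, expressed as % inhibition. Triplicate determinations, averaged.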

[2] = system: HCT-116; experiment: Cytotoxicity against human HCT116 cells after 5 days by Alamar Blue assay; assay type: functional, cell-based; settings: HCT-116, 120 h
Outline: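 Colon cancer HCT-116 cells were seeded in complete medium, and inhibitors were added after 24 h at 0.1–100 µM in quadruplicate. After 5 days, Alamar Blue was added and plates were incubated a further 4 h. Fluorescence was read at ex 530/em 590 nm. IC50 is the concentration giving 50% inhibition of proliferation.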

[3] = target: T1, Histone deacetylase (Homo sapiens); experiment: Inhibition of HDAC (unknown origin) at 1 uM; assay type: protein assay; outline: as §1
[4] = target: Histone deacetylase; experiment: Inhibition of HDAC in human HeLa cells assessed as deacetylation of substrate by fluorescence plate reader analysis; assay type: cell-based
Outline: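 Enzyme source: HeLa cell nuclear extract (partially purified HDAC). Extract incubated with an acetylated-lysine substrate in the presence of inhibitor; a developer then releases a fluorophore from the deacetylated substrate, read at ex/em 335/460 nm. IC50 is the concentration giving 50% inhibition of enzymatic activity, from triplicate runs averaged. SAHA and LAQ-xx were positive controls.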

[5] = Aqueous solubility of the compound at pH 7.4; assay type: physicochemical
[6] = system: HCT-116; experiment: Antitumor activity against human HCT116 cells xenografted in CD1 mouse assessed as reduction in tumor volume at 50 mg/kg, po; assay type: functional; set-up: scale not given: the % may be the effect or the level left
Outline: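 Female CD1 nude (nu/nu) athymic mice were dosed orally at 50 and 100 mg/kg for 21 days, n = 4 per group. Vehicle control was 0.5% CMC at 10 mL/kg. Read-out was tumor volume inhibition (TVI).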

Row | Structure (SMILES) | inhibition [1] | inhibition [3] | IC50 [4] | solubility [5] | IC50 [2] | Activity [6]
1 | O=C(NCc1ccc2cc(C(=O)NO)sc2c1)c1ccco1 | 89% | 92% | – | – | 70 nM | –
2 | O=C(NO)c1cc2ccc(CN(CCO)C(=O)Nc3ccccc3)cc2s1 | 77% | 91% | – | – | 1400 nM | –
3 | N[C@@H](CCc1ccccc1)C(=O)Nc1ccc2cc(C(=O)NO)sc2c1 | 71% | 85% | – | – | 3400 nM | –
4 | O=C(Cc1ccc2c(c1)OCO2)Nc1ccc2cc(C(=O)NO)sc2c1 | 55% | 78% | – | – | – | –
5 | O=C(Cc1cccnc1)Nc1ccc2cc(C(=O)NO)sc2c1 | 62% | 83% | – | 4 µg/mL (≈ 12.2 µM) | 3000 nM | –
6 | N[C@@H](Cc1ccccc1)C(=O)Nc1ccc2cc(C(=O)NO)sc2c1 | 54% | 81% | – | – | 5000 nM | –
7 | O=C(NO)c1cc2sccc2s1 | – | – | 557 nM | – | – | –
8 | O=C(Cc1ccsc1)Nc1ccc2cc(C(=O)NO)sc2c1 | 73% | 87% | – | – | 110 nM | –
9 | O=C(Cc1ccccn1)Nc1ccc2sc(C(=O)NO)cc2c1 | 39% | 74% | – | 4 µg/mL (≈ 12.2 µM) | – | –
10 | O=C(Cc1ccccc1)Nc1ccc2cc(C(=O)NO)sc2c1 | 71% | 85% | – | 4 µg/mL (≈ 12.3 µM) | 100 nM | 26%
11 | N#Cc1cc2ccc(NC(=O)[C@H](N)c3ccccc3)cc2s1 | < 20% | < 20% | – | – | – | –
12 | O=C(NCc1ccc2cc(C(=O)NO)sc2c1)c1cccnc1 | 72% | 84% | – | – | 730 nM | –

Second part, led by results:

Row | inhibition [1] | inhibition [3] | IC50 [4] | solubility [5] | Structure (SMILES) | IC50 [2] | Activity [6]
13 | 70% | 85% | – | – | N[C@@H](C(=O)Nc1ccc2cc(C(=O)NO)sc2c1)c1ccccc1 | 500 nM | –
14 | – | – | 3790 nM | – | COc1cccc2sc(C(=O)NO)cc12 | – | –
15 | 41% | 77% | – | – | N[C@H](Cc1ccccc1)C(=O)Nc1ccc2cc(C(=O)NO)sc2c1 | 340 nM | –
16 | 23% | 68% | – | – | O=C(NO)c1cc2ccc(COc3cccc(F)c3)cc2s1 | – | –
17 | 57% | 82% | – | – | CN(C)c1ccc(CC(=O)Nc2ccc3cc(C(=O)NO)sc3c2)cc1 | 500 nM | –
18 | 22% | 58% | – | – | O=C(NO)c1cc2ccc(COc3ccccc3F)cc2s1 | – | –
19 | < 20% | 31% | – | – | O=C(NO)c1cc2ccc(COc3ccc(F)cc3)cc2s1 | – | –
20 | 50% | 79% | – | 1310 µg/mL (≈ 4080 µM) | CN(C)CCCC(=O)Nc1ccc2cc(C(=O)NO)sc2c1 | 2400 nM | –
21 | – | – | 2910 nM | – | O=C(NO)c1cc2cccc(Cl)c2s1 | – | –
22 | 59% | 78% | – | 4 µg/mL (≈ 12.2 µM) | O=C(Cc1ccccn1)Nc1ccc2cc(C(=O)NO)sc2c1 | 480 nM | –
23 | – | – | 458 nM | – | Cc1ccc2cc(C(=O)NO)sc2c1F | – | –
24 | 53% | 83% | – | – | O=C(NO)c1cc2ccc(CN3CCc4ccccc4C3)cc2s1 | 1300 nM | –
25 | 21% | 63% | – | 4 µg/mL (≈ 11.3 µM) | CN(C(=O)CCc1ccccc1)c1ccc2cc(C(=O)NO)sc2c1 | – | –
26 | 44% | 78% | – | – | N[C@H](CCc1ccccc1)C(=O)Nc1ccc2cc(C(=O)NO)sc2c1 | 320 nM | –
27 | 75% | 84% | – | – | COc1ccc(CC(=O)Nc2ccc3cc(C(=O)NO)sc3c2)cc1 | 490 nM | –
